These results are taken from article PMC6718129 (Drug Design, Development and Therapy, 2019).

For one experiment, the system named is A-549 cell line. Briefly: Cell cycle distribution by total DNA content. Format: cell-based, human. The note with it: A-549, 24 and 48 hrs. An outline of the steps: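 A-549 cells treated 24 or 48 hr over a range from below 100 µM down to 50 nM, alongside a reference drug. Total DNA content per cell was quantified to assign cell cycle phase, together with immunofluorescent imaging of nuclear phosphorylated Rb. Automated image analysis quantified changes, and IC50 values were taken from dose–response curves.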

For experiment [1], the system named is phosphorylated Rb protein in A-549 cell line. The experiment in a line: Rb phosphorylation by quantitative immunofluorescence. Format: cell-based, human. The note with it: A-549, dose-response. Put shortly: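 A-549 cells were treated with vehicle or test compound (less than 100 µM down to 50 nM) for 24 or 48 hr. Nuclear phospho-Rb was measured by immunofluorescence, and total DNA content per cell gave the cell-cycle phase. Automated image analysis quantified P-Rb changes as dose–response curves, from which IC50 values were taken.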

SMILES strings stand for the structures.

Turning to `CCN(CC)CCNC(=O)c1c(C)[nH]c(/C=C2\C(=O)Nc3ccc(F)cc32)c1C` [Sunitinib], the Cell cycle influences result in the experiment on A-549 cell line is reported as “increase in the percentage of cells in the S or G2/M phases of the cell cycle, with a concomitant reduction in the G1 phase”. The “levels of phosphorylated Rb protein (immunofluorescence)” value in experiment [1] is “substantially reduced the extent of phosphorylated Rb protein in a dose-dependent fashion”.
